An excerpt weighted towards active compounds, which were near 5.3% of everything screened.
T cruzi inh: T. cruzi replication inhibition; inhibition, % (no concentration beside the values); T. cruzi beta-gal in NIH3T3, luminescence, 90 h; actives 1.4% (n = 300,000);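 active = mean inhibition across valid replicates above about 55%, limit read from the data; inconclusive = mean below that limit but half or more replicates reach it; inactive = mean below it, under half of replicates reach it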;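 note: signal also drops with host cell toxicity which is not excluded here; higher percent means less beta-gal luminescence so fewer parasites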
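Read-out: Parasite load inhibition, % | Test system: Mouse NIH/3T3 fibroblasts infected with β-gal-expressing T. cruzi Tulahuen C4 | Amount: 5,000 cells/well | Medium: DMEM, 2% fetal bovine serum | Signal: GalScreen β-gal luminescence, detergent lysis, 60 min | Timing: 3 h attach, ≥90 h co-culture | Also added: Tulahuen C4 trypomastigotes, 5000/well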
CSC inhib: blocks cancer stem cells | cancer stem cell-like cells viability, luminescence | actives 1.1% (n = 300,000) | inhibition, % at 7.5 µM; in the data active = inhibition above about 75%; inconclusive = no clear call, values can overlap the other calls; tested in HMLE shEcad cells
Mdm2-MdmX inh: disrupts the human Mdm2-MdmX interaction; AID 485346; O15151+Q00987; inhibition, % at 8 µM; actives 3% (n = 330,000); SaOS-2 split-luciferase Mdm2/MdmX complementation, luminescence;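 active = inhibition of at least 50% at 8 µM in the primary screen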
Beta apoptosis: blocks beta cell apoptosis; INS-1E cytokine-induced death, ATP luminescence, 48 h; percent of positive-control rescue, neutral wells zero; protection from apoptosis, % (test concentration not listed); actives 0.8% (n = 300,000); AID 435005;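 active = Every replicate reaches about 75%, or at least half do and their mean reaches it too, limit read from the data; inconclusive = At least half of replicates reach the limit but their mean does not; inactive = Under half of replicates reach the limit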;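 note: higher means more ATP so stronger rescue from cytokine killing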
NALP3 yeast inh: NALP3 inhibition in yeast. Yeast reconstituted NLRP3/ASC/caspase-1, beta-gal luminescence, 24 h. inhibition, % at 10 µM. actives 0.39% (n = 330,000);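 active = inhibition of 50% or more; inactive = inhibition below 50%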
Calb FLC: affects C. albicans growth with fluconazole | C. albicans CaCi-2 + fluconazole, Alamar Blue growth, 48 h | growth inhibition, % (no concentration beside the values) | actives 0.57% (n = 300,000) | AID 1979;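 active = growth inhibition above about 58% in most replicates, limit read from the data, passing the limit was not always enough; inconclusive = exactly half the replicates above a set limit; inactive = most replicates below a set limit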;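 note: all wells also contain fluconazole at 8 µg/ml as a sub-toxic cotreatment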
Mdm2 MdmX conf: confirmation of human Mdm2/MdmX interaction inhibitors. shares compounds with Mdm2-MdmX inh. Mdm2-MdmX binding, luminescent assay. inhibition, % at 8 µM. actives 55% (n = 10,000). AID 489028; in the data active = inhibition above about 40%
FLuc counter: counter-screen for Mdm2/MdmX inhibitors: full-length luciferase; shares compounds with Mdm2-MdmX inh; SaOS-2 full-length luciferase counterscreen, luminescence; inhibition, % at 8 µM; actives 77% (n = 6,200);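 active = mean inhibition at 8 µM reaching about 37%, which flags the compound as non-specific, limit read from the data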;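 note: p53-null SaOS-2 cells with luciferase driven by a doxycycline-inducible promoter; compound on cells about two nights before reading with doxycycline added after day one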
Hits are given with their value; i = inactive; ? = inconclusive; nt = not tested or not shown.

SMILES | T cruzi inh | CSC inhib | Mdm2-MdmX inh | Beta apoptosis | NALP3 yeast inh | Calb FLC | Mdm2 MdmX conf | FLuc counter
O=[N+]([O-])c1ccc(N2CCCCC2)cc1N1CCOCC1 | i | i | i | i | i | i | nt | nt
O=C(NN=Cc1c(O)ccc2ccccc12)c1ccc2c(c1)OCO2 | nt | i | 88.2 | i | i | nt | 89.1 | 50.0
COc1ccc(S(=O)(=O)Nc2cc(Cl)ccc2-n2cncn2)cc1 | nt | nt | i | i | i | nt | nt | nt
O=C(CCl)c1ccc2c(c1)CCN2C(=O)C1CC1 | i | i | 79.6 | i | i | ? | i | i
Cc1ccc(Nc2nc(C)c3c(n2)CC(C)CC3=O)c(C)c1 (centres undefined) | i | i | i | i | i | i | nt | nt
Cc1cc(C)c(/C=N/NC(=O)c2nnn(-c3nonc3N)c2CN2CCC(C)CC2)c(C)c1 | i | i | i | i | i | i | nt | nt
O=C(Nc1nccs1)c1ccc(COc2ccc(F)cc2)o1 | i | i | i | i | i | i | nt | nt
CCN1C(=O)[C@H]2[C@@H](c3ccc(-c4cccc(Cl)c4)cc3)N3CCCC[C@@]3(C(=O)OC)[C@H]2C1=O | i | i | i | i | i | i | nt | nt
O=C(c1ccccc1F)n1c2c(c3ccccc31)CCCC2 | i | i | 56 | i | i | i | 44 | 56
COc1cc(C#Cc2c(-c3cncn3C)n(C)c3ccc(-c4cc(OC)c(OC)c(OC)c4)cc23)cc(OC)c1 | nt | i | 96 | i | i | nt | 51 | 62
C[C@@H]1CN([C@H](C)CO)C(=O)c2cc(NS(=O)(=O)c3ccc(F)cc3)ccc2O[C@@H]1CN(C)Cc1ccc(Cl)c(Cl)c1 | nt | nt | 77.6 | nt | i | nt | 56.6 | 49.6
COc1ccc(-n2nc(C(=O)NCC(=O)Nc3cc(OC)c(OC)c(OC)c3)c3ccccc3c2=O)cc1OC | i | i | 69.7 | i | i | i | 66.5 | 68.1
O=C1N/C(=N\N=C\c2cccnc2)SC1Cc1ccc(SC(F)F)cc1 (centres undefined) | 62 | 99 | 64 | 88 | i | i | 72 | 44
Cc1nc(Nc2cnc(/C=C/c3cc(C(=O)Nc4cccc(C(F)(F)F)c4)ccc3C)cn2)cc(N2CCNCC2)n1 | i | 136.2 | 89.8 | 106.8 | i | i | 52.1 | 49.5
CCN(C(=O)COC(=O)/C=C/c1ccco1)c1c(N)n(Cc2ccccc2)c(=O)[nH]c1=O | nt | i | nt | i | nt | nt | nt | nt
O=C(Nc1ccc([N+](=O)[O-])cc1)C1CC1(c1ccccc1)c1ccccc1 (centres undefined) | i | i | i | i | i | i | nt | nt
Cc1[nH]c2ccc(-c3nnc(SCC(=O)c4ccc(F)cc4)o3)cc2c1C | i | nt | i | nt | i | i | nt | nt
O=C(Cc1ccc([N+](=O)[O-])cc1)Nc1ccc(Cl)cc1 | i | i | i | i | i | i | nt | nt
CN(C)CCCN(C(=O)c1ccc(S(=O)(=O)N2CCc3ccccc3C2)cc1)c1nc2c(F)cccc2s1 | i | i | i | i | i | i | nt | nt
COc1ccc(CN2CCN(CC(O)Cn3c4ccccc4c4ccccc43)CC2)cc1 (centres undefined) | i | i | 66 | i | i | i | i | 79
CCCCCCC[C@@H](C/C=C/CCC(=O)N(C)C/C(=C/Cl)C/C(=C\C(=O)N1CC(OC)=CC1=O)OC)OC | nt | 140.0 | 60.4 | i | i | nt | i | nt
CC(C)(C)c1cc(C(=O)NN)n(Cc2ccc(F)cc2)n1 | i | i | i | i | i | i | nt | nt
CCn1cc([N+](=O)[O-])c(C(=O)N2N=C(c3ccc(Cl)c(Cl)c3)CC2c2ccccc2O)n1 (centres undefined) | i | i | 71 | i | i | i | 42 | 71
Cc1cc(Cl)ccc1NC(=O)CCC(=O)N/N=C/c1cc([N+](=O)[O-])ccc1O | i | i | 62 | i | i | i | i | nt
Fc1ccc(/C=N/NC(=S)Nc2ccc(Cl)cc2Cl)cc1 | i | i | 85 | i | i | i | 66 | 58
C=CCSc1nnc(COc2ccc(=O)n(-c3ccccc3)n2)n1CC | i | i | i | i | i | i | nt | nt
CN(C)CCCn1c(SCC(=O)Nc2nc(-c3cccc(Br)c3)cs2)nc2ccccc2c1=O | 68 | ? | 100 | i | i | i | 56 | 115

Source: PubChem BioAssay
